Measured values collected from several papers.
Protocols differ between the studies behind these lines.
Target: Serine/threonine-protein kinase DCLK1 (DCLK1, Homo sapiens, UniProt O15075)
Sequence (O15075 1-740, as in one of the studies): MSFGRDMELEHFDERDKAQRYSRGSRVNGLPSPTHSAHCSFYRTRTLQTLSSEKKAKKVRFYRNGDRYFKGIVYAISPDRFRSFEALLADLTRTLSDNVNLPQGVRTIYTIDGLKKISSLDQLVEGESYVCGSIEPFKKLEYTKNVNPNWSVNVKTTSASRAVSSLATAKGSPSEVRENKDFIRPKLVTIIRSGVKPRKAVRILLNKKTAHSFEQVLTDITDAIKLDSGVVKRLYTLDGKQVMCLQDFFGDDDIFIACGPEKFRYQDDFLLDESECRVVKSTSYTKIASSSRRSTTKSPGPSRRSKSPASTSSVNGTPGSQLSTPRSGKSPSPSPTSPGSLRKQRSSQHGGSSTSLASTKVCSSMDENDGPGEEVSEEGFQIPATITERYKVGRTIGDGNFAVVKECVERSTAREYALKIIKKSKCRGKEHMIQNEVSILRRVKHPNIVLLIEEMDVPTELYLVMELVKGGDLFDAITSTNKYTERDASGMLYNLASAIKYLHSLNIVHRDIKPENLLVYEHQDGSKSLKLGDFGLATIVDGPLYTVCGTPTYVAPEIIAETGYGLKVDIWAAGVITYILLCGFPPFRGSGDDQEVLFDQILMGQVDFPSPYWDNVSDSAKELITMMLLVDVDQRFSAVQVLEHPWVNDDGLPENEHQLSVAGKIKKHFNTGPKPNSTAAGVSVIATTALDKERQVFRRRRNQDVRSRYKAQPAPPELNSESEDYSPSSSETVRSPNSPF

For `C[C@H]1CC[C@H](n2c3cnccc3c3cnc(Nc4ccc5c(n4)CCN(C(=O)CO)C5)nc32)CC1`, the remaining signal was 75% (cell-free assay; 1 µM).
`C=CC(=O)N1CCC([C@@H]2CCNc3c(C(N)=O)c(-c4ccc(Oc5ccccc5)cc4)nn32)CC1` has an inhibition of 41% (enzyme activity, inhibitor; 1 µM).
With `CN1CCN(C(=O)c2ccc(NC(=O)Nc3ccc(N(C)c4ccnc(Nc5ccc(CS(C)(=O)=O)cc5)n4)cc3)cc2)CC1` the remaining binding was 97% (binding, competition with immobilised ligand; 1 µM).
With `C1=C/COCc2cc(ccc2OCCN2CCCC2)Nc2nccc(n2)-c2cccc(c2)COC/1` the remaining signal was 100% (cell-free assay; 0.1 µM).
For `COc1ccc2oc(-c3ccc4nc(N)oc4c3)c/c(=N\c3ccccc3NC(=O)CCN)c2c1`, the remaining binding was 96% (binding; 1 µM).
`CC#CC(=O)N1CCC[C@H]1c1nc(-c2ccc(C(=O)Nc3ccccn3)cc2)c2c(N)nccn12` has an inhibition of 15% (enzyme activity, inhibitor; 1 µM).
With `CCCCC(=O)Nc1ccc(-c2ccc3ncn(CCC)c(=O)c3c2)cn1` the remaining binding was 68% (binding, competition with immobilised ligand; 0.5 µM).
With `N#Cc1ccc(NC(=O)Nc2ccccc2)cc1` the remaining binding was 91% (cell-free assay, competition with immobilised ligand; 25 µM).
`CC(C)S(=O)(=O)c1ccc2nccc(Nc3ccc4sc(C5CCCC5)nc4c3)c2c1` has an activity vs control of 102% (enzyme activity, inhibitor; 1 µM).
